Measured values from publication PMC3796951 (Psychopharmacology, 2012).
Where a name gives a salt, the structure may show the parent alone. Read-outs that look alike come from different tables or passages of the source.

How the values were obtained:
[1] = target: H1 (Homo sapiens, UniProt P35367); test: Radioligand binding
[2] = target: Sigma-2 (Rattus norvegicus, UniProt Q5U3Y7); test: Radioligand binding
[3] = target: M1 (Homo sapiens, UniProt P11229); test: Radioligand binding
[4] = target: DAT (Homo sapiens, UniProt Q01959); test: Radioligand binding
[5] = target: β2 (Homo sapiens, UniProt P07550); test: Radioligand binding
[6] = target: [3H]DOB-labeled 5-HT2A receptors; details: [3H]DOB-labeled 5-HT2A receptors (agonist high-affinity state) ref Egan et al. 2000; cited from earlier work
[7] = target: D1 (Homo sapiens, UniProt P21728); test: Radioligand binding
[8] = target: KOR (Homo sapiens, UniProt P41145); test: Radioligand binding
[9] = target: D3 (Rattus norvegicus, UniProt P19020); test: Radioligand binding
[10] = target: EP4 (Homo sapiens, UniProt P35408); test: Radioligand binding
[11] = target: sigma-1 (Homo sapiens, UniProt Q99720); test: Radioligand binding
[12] = tested on: Male Sprague–Dawley rats; test: Behavioral Pattern Monitor; format: in vivo, rat
In short: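 Male Sprague–Dawley rats (250–275 g at arrival), pair-housed under a reverse 12-h light–dark cycle, were handled the day before testing and were naïve to the BPM. Pargyline (0 or 10 mg/kg) was given 20 min before the test compound; all dosing was s.c. at 1 ml/kg, n=7–8. Ten min after dosing, rats were placed in the BPM and monitored for 60 min in darkness. Crossings between eight sectors were counted in 10-min bins, and spatial d was derived from X–Y paths.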

[13] = target: DOR (Homo sapiens, UniProt P41143); test: Radioligand binding
[14] = target: NET (Homo sapiens, UniProt P23975); test: Radioligand binding
[15] = target: α1D (Homo sapiens, UniProt P25100); test: Radioligand binding
[16] = target: α1B (Homo sapiens, UniProt P35368); test: Radioligand binding
[17] = target: α2C (Homo sapiens, UniProt P18825); test: Radioligand binding
[18] = target: M3 (Homo sapiens, UniProt P20309); test: Radioligand binding
[19] = target: β3 (Homo sapiens, UniProt P13945); test: Radioligand binding
[20] = target: α2A (Homo sapiens, UniProt P08913); test: Radioligand binding
[21] = target: D2 (Homo sapiens, UniProt P14416); test: Radioligand binding
[22] = target: D5 (Homo sapiens, UniProt P21918); test: Radioligand binding
[23] = target: M2 (Homo sapiens, UniProt P08172); test: Radioligand binding
[24] = target: H3 (Homo sapiens, UniProt Q9Y5N1); test: Radioligand binding
[25] = target: EP3 (Homo sapiens, UniProt P43115); test: Radioligand binding
[26] = target: H2 (Homo sapiens, UniProt P25021); test: Radioligand binding
[27] = target: β1 (Homo sapiens, UniProt P08588); test: Radioligand binding
[28] = tested on: humans; details: hallucinogenic activity, parenteral ref Shulgin and Shulgin 1997; cited from earlier work
[29] = target: D4 (Homo sapiens, UniProt P21917); test: Radioligand binding
[30] = target: M4 (Homo sapiens, UniProt P08173); test: Radioligand binding
[31] = target: MOR (Homo sapiens, UniProt P35372); test: Radioligand binding
[32] = target: SERT (Homo sapiens, UniProt P31645); test: Radioligand binding
[33] = target: M5 (Homo sapiens, UniProt P08912); test: Radioligand binding
[34] = target: α1A (Homo sapiens, UniProt P35348); test: Radioligand binding
[35] = target: H4 (Homo sapiens, UniProt Q9H3N8); test: Radioligand binding
[36] = tested on: 5-HT2A receptor; details: higher affinity than 5-MeO-DMT ref Roth et al. 1997; Egan et al. 2000; cited from earlier work
[37] = tested on: MAOB; details: pargyline 10 mg/kg, s.c. ref Ortmann et al. 1984; cited from earlier work
[38] = tested on: MAOA; details: pargyline 10 mg/kg, s.c. ref Ortmann et al. 1984; cited from earlier work
[39] = Experiment 1, drug × time interaction, post hoc per 30-min block
[40] = read-out: Ki nM (±SEM), [3H]prazocin, cloned human receptor
[41] = read-out: Ki nM (±SEM), [3H]clonidine, cloned human receptor

Chain of α2C (P18825 whole entry): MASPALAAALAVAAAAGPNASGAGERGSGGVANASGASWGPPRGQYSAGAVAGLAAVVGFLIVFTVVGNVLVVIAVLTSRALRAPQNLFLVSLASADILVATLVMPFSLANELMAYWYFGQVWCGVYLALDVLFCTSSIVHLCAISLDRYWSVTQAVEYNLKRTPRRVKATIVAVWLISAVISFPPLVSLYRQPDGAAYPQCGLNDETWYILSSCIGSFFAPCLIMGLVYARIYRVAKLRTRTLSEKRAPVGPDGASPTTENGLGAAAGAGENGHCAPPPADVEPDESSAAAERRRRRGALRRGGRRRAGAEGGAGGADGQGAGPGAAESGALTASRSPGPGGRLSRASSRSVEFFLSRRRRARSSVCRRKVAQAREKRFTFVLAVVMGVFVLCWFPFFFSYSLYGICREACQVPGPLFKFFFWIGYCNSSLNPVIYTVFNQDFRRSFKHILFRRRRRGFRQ
Chain of α1B (P35368 whole entry): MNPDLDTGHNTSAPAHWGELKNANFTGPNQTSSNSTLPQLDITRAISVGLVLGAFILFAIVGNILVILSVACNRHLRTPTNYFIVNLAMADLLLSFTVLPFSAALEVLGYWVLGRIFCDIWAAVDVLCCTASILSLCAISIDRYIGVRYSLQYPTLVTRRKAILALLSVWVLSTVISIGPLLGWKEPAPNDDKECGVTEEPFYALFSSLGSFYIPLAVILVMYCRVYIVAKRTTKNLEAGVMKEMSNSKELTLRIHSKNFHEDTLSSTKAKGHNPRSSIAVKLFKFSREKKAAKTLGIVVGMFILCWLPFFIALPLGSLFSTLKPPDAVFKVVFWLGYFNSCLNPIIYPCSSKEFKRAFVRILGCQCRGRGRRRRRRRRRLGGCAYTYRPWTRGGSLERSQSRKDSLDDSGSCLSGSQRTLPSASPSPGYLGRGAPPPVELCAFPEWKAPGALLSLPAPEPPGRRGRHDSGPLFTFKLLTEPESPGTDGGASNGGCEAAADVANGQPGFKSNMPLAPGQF
Chain of H1 (P35367 whole entry): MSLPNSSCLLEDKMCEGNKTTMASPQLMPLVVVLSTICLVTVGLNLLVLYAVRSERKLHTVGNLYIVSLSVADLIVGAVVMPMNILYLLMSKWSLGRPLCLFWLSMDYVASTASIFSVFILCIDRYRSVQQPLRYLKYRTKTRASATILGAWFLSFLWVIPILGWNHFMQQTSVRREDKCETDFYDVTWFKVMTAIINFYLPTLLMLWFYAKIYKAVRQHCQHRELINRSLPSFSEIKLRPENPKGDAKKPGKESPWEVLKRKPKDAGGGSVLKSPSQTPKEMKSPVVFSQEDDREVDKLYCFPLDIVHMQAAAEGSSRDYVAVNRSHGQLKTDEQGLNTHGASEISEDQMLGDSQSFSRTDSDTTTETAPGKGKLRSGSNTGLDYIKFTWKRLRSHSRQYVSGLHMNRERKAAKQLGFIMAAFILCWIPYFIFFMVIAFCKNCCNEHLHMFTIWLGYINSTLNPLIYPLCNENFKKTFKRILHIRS
Chain of α1A (P35348 whole entry): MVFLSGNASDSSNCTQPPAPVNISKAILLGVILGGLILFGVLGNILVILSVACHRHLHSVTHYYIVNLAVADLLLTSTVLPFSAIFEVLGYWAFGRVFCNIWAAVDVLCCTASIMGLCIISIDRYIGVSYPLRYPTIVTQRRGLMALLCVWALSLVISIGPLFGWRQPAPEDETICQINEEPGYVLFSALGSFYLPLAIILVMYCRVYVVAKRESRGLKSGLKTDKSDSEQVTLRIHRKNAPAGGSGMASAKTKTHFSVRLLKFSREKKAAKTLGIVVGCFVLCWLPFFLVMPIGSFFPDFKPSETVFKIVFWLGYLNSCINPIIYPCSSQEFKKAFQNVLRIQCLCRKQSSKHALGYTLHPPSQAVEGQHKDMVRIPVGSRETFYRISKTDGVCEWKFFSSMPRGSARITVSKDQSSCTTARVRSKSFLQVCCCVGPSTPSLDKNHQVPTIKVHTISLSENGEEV
Chain of H2 (P25021 whole entry): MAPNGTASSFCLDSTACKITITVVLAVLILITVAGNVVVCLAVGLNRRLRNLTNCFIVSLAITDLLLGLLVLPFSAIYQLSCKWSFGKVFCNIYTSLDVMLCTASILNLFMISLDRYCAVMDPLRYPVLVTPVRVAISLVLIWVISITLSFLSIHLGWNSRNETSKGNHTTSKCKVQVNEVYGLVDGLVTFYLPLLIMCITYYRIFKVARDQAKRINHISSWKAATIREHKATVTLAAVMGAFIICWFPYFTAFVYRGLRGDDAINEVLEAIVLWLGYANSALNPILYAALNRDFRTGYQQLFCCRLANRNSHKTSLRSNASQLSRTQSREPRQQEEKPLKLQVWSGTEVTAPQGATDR
Chain of Sigma-2 (Q5U3Y7 whole entry): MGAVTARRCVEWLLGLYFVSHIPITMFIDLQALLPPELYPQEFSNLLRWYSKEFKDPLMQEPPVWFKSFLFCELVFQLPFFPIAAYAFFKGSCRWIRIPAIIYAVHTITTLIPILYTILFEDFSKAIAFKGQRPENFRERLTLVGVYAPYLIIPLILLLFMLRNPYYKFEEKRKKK
Chain of α2A (P08913 whole entry): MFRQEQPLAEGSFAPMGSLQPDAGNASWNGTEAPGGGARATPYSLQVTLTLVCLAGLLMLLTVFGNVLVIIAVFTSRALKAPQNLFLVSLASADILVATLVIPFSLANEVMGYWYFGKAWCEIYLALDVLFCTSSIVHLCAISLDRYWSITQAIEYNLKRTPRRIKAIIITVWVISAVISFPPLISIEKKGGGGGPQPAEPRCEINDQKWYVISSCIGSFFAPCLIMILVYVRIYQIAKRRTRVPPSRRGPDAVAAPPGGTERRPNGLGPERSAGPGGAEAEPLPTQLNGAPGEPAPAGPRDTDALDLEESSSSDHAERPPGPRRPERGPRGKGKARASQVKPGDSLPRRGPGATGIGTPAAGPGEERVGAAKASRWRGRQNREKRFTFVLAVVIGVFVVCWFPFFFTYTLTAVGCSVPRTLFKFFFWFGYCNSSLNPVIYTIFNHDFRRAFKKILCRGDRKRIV
Chain of SERT (P31645 whole entry): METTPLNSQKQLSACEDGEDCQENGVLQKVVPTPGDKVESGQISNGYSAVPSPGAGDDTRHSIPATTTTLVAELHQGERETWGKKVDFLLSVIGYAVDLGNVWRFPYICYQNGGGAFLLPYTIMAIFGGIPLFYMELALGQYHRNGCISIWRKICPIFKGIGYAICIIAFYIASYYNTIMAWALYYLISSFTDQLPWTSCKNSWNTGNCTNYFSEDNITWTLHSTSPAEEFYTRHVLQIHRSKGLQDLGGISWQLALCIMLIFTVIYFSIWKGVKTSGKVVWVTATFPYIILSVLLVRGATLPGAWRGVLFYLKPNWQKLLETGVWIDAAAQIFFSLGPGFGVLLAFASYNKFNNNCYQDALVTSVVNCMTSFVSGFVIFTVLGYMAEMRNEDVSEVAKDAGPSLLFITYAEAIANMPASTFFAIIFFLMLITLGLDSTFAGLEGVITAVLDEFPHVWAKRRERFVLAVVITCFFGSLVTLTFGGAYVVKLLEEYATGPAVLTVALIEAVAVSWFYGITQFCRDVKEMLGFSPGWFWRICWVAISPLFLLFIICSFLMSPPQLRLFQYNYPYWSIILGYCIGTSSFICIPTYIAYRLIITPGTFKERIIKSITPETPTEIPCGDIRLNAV
Chain of β2 (P07550 whole entry): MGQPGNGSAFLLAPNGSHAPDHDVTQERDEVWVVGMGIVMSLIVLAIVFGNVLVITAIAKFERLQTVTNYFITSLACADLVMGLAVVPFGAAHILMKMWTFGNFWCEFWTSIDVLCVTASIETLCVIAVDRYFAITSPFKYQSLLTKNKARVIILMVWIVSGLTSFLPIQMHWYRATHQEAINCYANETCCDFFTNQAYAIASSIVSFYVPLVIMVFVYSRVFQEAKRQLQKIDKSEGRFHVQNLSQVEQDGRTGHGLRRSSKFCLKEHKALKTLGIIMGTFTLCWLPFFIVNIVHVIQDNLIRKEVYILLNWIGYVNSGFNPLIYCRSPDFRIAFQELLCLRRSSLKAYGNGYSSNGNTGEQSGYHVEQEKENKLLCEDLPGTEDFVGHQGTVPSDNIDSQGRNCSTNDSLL
Chain of D3 (P19020 whole entry): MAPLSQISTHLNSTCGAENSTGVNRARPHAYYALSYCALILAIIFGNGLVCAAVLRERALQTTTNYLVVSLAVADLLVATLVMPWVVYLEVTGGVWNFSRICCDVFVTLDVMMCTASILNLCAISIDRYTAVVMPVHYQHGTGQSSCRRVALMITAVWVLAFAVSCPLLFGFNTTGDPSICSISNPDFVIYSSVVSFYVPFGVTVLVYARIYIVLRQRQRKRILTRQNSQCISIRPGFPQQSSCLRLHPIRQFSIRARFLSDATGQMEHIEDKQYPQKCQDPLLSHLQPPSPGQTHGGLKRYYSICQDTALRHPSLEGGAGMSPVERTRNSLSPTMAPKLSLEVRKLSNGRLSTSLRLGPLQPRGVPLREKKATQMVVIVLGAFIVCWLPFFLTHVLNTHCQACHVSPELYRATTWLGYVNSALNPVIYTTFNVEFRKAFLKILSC
Chain of M5 (P08912 whole entry): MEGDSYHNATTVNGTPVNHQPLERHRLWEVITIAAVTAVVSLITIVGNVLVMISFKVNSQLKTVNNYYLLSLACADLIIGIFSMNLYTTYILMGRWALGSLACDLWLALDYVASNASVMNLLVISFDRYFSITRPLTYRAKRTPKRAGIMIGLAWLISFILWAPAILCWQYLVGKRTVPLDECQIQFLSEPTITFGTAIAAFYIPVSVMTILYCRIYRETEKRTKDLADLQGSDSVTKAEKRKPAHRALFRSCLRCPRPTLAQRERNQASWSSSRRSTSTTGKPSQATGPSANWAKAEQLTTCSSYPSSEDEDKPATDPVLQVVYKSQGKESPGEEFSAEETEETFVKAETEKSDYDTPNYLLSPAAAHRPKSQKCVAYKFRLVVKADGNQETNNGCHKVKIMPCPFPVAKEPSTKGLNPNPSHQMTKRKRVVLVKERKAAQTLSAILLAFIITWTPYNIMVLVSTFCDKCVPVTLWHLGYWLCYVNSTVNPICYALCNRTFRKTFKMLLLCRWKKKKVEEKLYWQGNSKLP

Molecule `COc1ccc2[nH]cc(CCN(C)C)c2c1.O=C(O)C(=O)O` [5-MeO-DMT, 5-Methoxy-N, N-dimethyltryptamine oxalate] has a Ki [1] of 7580 nM, a Ki [2] of 3690 nM and a Ki [3] of over 10 µM. The Ki [4] was over 10 µM, the Ki [5] was 2680 nM and the Ki [6] was 0.09 µM. For the same molecule, the Ki [7] was over 10 µM, the Ki [8] was over 10 µM and the Ki [9] was over 10000 nM. For the same molecule, the Ki [10] was over 10 µM, the Ki [11] was over 10 µM and the “Effect on crossings (locomotor activity)” value ([12]; Experiment 1, 0.1 mg/kg s.c. after pargyline 10 mg/kg) was “reduced crossings during the first half-hour, but did not increase activity during the second half-hour”. For the same molecule, the “Effect on spatial d” value ([12]; Experiment 1, 1.0 mg/kg s.c. after pargyline 10 mg/kg, second half-hour of session (p<0.01)) was “significantly reduced spatial d”, the “Effect on spatial d” value ([12]; Experiment 1, 0.01 and 0.1 mg/kg s.c. after pargyline 10 mg/kg) was “no effect on spatial d” and the “Effect on crossings (locomotor activity)” value ([12]; Experiment 1, 0.1 and 1.0 mg/kg s.c., vehicle-pretreated rats) was “reduced crossings”. For the same molecule, the “Effect on spatial d” value [12, 39] was “post hoc analysis failed to confirm this for any specific 30-min block”, the “Effect on crossings (locomotor activity)” value ([12]; Experiment 3, 0.3 to 3.0 mg/kg s.c. alone, first 10 min of testing (p<0.01)) was “significantly reduced crossings” and the “Effect on spatial d” value ([12]; Experiment 3, 0.3 to 3.0 mg/kg s.c. alone, first or second half-hour, post hoc) was “failed to alter spatial d significantly”. The “Biphasic effects on locomotor activity” value ([12]; Experiment 3, alone, up to 3 mg/kg s.c.) was “did not induce biphasic effects on locomotor activity”, the Ki [13] was over 10 µM and the Ki [14] was over 10 µM. It also gave a Ki [15] of 439 nM, a Ki [16] of 2190 nM and a Ki [17] of 206 nM. For the same molecule, the Ki [18] was over 10 µM, the Ki [19] was over 10 µM and the Ki [20] was 938 nM. For the same molecule, the Ki [21] was over 10 µM, the Ki [22] was over 10 µM and the Ki [23] was over 10 µM. For the same molecule, the Ki [24] was over 10 µM, the Ki [25] was over 10 µM and the Ki [26] was over 10000 nM. For the same molecule, the Ki [27] was over 10 µM, the “Active parenteral dose in humans” value [28] was 2 to 3 mg and the Ki [29] was over 10 µM. The Ki [30] was over 10 µM, the Ki [31] was over 10 µM and the Ki [32] was 3600 nM. The Ki [33] was over 10 µM, the Ki [34] was 4370 nM and the Ki [35] was over 10 µM.

For `CN(C)CCc1c[nH]c2ccc(O)cc12` [bufotenine, 5-hydroxy-DMT], the “Affinity for the 5-HT2A receptor relative to 5-MeO-DMT” value [36] is given as 10 fold.

For `C#CCN(C)Cc1ccccc1` [pargyline, pargyline hydrochloride], the MAOB inhibition [37] is given as 92%, the “Effect on spatial d” value [12, 39] is given as “post hoc analysis failed to confirm this for any specific 30-min block” and the MAOA inhibition [38] is given as 78%.

Molecule `COc1ccc2[nH]cc(CCN(C)C)c2c1` [α,α,β,β-tetradeutero-5-MeO-DMT, α,α,β,β-Tetradeutero-5-methoxy-N,N-dimethyltryptamine (2:1) fumarate] has a Ki ([1]; read-out: Ki nM (±SEM), [3H]pyrilamine, cloned human receptor) of over 10000 nM, a Ki ([2]; read-out: Ki nM (±SEM), [3H]DTG, rat) of 7170 nM and a Ki ([5]; read-out: Ki nM (±SEM), [3H]CGP12177, cloned human receptor) of 4560 nM. For the same molecule, the Ki ([9]; read-out: Ki nM (±SEM), [3H]N-methyl-spiperone, cloned rat receptor) was 7090 nM, the Ki ([15]; read-out: Ki nM (±SEM), [125I]HEAT, cloned human receptor) was 202 nM and the Ki [16, 40] was 841 nM. It also gave a Ki [17, 41] of 274 nM, a Ki [20, 41] of 1870 nM and a Ki ([26]; read-out: Ki nM (±SEM), [3H]tiotidine, cloned human receptor) of 7160 nM. The Ki ([32]; read-out: Ki nM (±SEM), [3H]citalopram, cloned human transporter) was 2760 nM and the Ki [34, 40] was 1010 nM.

In the case of `O=C(O)/C=C/C(=O)O.[2H]C([2H])(c1c[nH]c2ccc(OC)cc12)C([2H])([2H])N(C)C.[2H]C([2H])(c1c[nH]c2ccc(OC)cc12)C([2H])([2H])N(C)C` [α,α,β,β-tetradeutero-5-MeO-DMT, α,α,β,β-Tetradeutero-5-methoxy-N,N-dimethyltryptamine (2:1) fumarate], the “Effect on spatial d” value ([12]; Experiment 2, 3.0 mg/kg s.c., first 30 min of the session (p<0.01)) is reported as “significantly increased spatial d”, the “Effect on spatial d” value ([12]; Experiment 2, 3.0 mg/kg s.c., second 30 min of the session (p<0.01)) is reported as “significantly reduced spatial d” and the “Effect on crossings (locomotor activity)” value ([12]; Experiment 2, 0.3, 1.0 and 3.0 mg/kg s.c., first 20 min of the session) is reported as “significantly reduced crossings”. The “Delayed increase in locomotor activity” value ([12]; Experiment 2, 0.3 and 1.0 mg/kg s.c.) was “Neither of the lower doses tested (0.3 and 1.0 mg/kg) induced a delayed increase in activity”.
